Laboratory results reported in ChEMBL document CHEMBL1132940, “Pharmacophore/receptor models for GABA(A)/BzR subtypes (alpha1beta3gamma2, alpha5beta3gamma2, and alpha6beta3gamma2) via a comprehensive ligand-mapping approach” (J Med Chem, 2000).

Legend:
[1] = Selectivity ratio of alpha1 beta-3 gamma2 GABA A / BzR and alpha5 beta-3 gamma2 GABA A / BzR
[2] = molecular target: T1, GABA-A receptor; alpha-1/beta-3/gamma-2 (Homo sapiens, UniProt P14867+P18507+P28472); test: Binding affinity for human recombinant gamma-aminobutyric-acid (GABA) A receptor alpha-1-beta-3-gamma-2; assay type: protein-complex assay
T1 sequence (P14867 whole entry): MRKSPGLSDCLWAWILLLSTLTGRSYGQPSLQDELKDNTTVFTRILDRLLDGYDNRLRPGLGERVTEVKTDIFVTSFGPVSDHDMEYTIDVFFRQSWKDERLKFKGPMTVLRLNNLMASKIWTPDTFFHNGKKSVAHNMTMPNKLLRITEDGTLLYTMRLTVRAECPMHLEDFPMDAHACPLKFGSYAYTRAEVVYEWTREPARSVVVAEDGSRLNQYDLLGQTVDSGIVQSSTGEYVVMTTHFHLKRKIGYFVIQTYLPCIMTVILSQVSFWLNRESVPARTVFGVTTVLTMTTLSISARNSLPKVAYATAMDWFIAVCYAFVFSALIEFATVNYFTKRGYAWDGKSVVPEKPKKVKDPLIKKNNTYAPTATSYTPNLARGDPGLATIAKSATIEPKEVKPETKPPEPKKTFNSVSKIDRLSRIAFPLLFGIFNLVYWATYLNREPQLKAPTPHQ
T1 sequence (P18507 whole entry): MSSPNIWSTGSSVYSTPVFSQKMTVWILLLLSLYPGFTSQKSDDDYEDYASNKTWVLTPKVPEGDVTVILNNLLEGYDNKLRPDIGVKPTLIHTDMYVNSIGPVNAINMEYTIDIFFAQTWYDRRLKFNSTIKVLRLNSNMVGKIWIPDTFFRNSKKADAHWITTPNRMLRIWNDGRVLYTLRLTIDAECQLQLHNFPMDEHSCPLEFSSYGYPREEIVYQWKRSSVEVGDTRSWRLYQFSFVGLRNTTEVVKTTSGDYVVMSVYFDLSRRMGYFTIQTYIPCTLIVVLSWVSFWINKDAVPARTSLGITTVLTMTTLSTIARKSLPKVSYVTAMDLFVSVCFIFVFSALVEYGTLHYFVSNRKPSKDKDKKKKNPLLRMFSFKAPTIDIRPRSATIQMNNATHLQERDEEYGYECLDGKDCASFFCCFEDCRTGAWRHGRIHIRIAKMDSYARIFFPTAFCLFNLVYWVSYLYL
T1 sequence (P28472 whole entry): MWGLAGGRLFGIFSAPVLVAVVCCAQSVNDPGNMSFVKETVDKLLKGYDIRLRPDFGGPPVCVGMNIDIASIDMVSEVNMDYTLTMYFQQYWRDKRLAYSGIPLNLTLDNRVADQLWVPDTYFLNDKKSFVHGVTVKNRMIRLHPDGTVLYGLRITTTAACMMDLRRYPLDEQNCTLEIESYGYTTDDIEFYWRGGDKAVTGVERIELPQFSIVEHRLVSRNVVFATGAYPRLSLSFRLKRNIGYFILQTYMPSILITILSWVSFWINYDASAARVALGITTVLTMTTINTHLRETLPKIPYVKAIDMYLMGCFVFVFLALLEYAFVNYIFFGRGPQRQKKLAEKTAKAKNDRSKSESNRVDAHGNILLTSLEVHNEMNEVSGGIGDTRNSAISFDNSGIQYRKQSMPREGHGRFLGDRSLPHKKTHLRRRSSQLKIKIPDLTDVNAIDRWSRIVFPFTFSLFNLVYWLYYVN

[3] = molecular target: T2, GABA-A receptor; alpha-5/beta-3/gamma-2 (Homo sapiens, UniProt P18507+P28472+P31644); test: Binding affinity for human recombinant gamma-aminobutyric-acid (GABA) A receptor alpha-5-beta-3-gamma-2; assay type: protein-complex assay
T2 sequence (P18507 whole entry): T1 sequence (P18507 whole entry)
T2 sequence (P28472 whole entry): T1 sequence (P28472 whole entry)
T2 sequence (P31644 whole entry): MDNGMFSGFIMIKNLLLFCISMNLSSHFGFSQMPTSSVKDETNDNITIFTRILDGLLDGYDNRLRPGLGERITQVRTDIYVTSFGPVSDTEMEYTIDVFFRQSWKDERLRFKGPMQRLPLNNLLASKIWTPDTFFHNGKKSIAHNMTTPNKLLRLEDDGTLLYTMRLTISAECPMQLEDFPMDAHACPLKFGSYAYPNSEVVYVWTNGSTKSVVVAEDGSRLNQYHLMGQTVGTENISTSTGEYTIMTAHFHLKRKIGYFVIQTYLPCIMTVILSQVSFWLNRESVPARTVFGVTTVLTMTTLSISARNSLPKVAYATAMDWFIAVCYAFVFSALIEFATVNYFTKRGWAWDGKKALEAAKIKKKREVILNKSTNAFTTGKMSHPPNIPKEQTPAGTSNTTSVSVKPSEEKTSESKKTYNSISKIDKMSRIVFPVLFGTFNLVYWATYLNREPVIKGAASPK

[4] = molecular target: T3, GABA-A receptor; alpha-3/beta-3/gamma-2 (Homo sapiens, UniProt P18507+P28472+P34903); test: Binding affinity for human recombinant gamma-aminobutyric-acid (GABA) A receptor alpha-3-beta-3-gamma-2; assay type: protein-complex assay
T3 sequence (P18507 whole entry): T1 sequence (P18507 whole entry)
T3 sequence (P28472 whole entry): T1 sequence (P28472 whole entry)
T3 sequence (P34903 whole entry): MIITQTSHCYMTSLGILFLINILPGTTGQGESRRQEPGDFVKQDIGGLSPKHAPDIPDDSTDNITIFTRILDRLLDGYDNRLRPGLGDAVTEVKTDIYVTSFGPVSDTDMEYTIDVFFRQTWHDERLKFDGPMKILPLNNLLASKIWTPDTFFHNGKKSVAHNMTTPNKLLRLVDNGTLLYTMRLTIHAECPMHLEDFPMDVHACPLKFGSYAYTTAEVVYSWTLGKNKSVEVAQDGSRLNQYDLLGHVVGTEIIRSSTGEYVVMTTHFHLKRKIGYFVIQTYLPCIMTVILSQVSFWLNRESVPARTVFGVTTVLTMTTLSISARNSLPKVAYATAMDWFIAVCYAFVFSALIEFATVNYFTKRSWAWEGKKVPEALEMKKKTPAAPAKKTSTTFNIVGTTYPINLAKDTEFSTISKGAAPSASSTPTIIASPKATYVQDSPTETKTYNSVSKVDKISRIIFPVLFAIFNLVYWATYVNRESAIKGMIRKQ

[5] = molecular target: GABA-A receptor; alpha-6/beta-3/gamma-2 (Homo sapiens, UniProt P18507+P28472+Q16445); test: Binding affinity for human recombinant gamma-aminobutyric-acid (GABA) A receptor alpha-6-beta-3-gamma-2; assay type: protein-complex assay
Sequence of GABA-A receptor; alpha-6/beta-3/gamma-2 (Q16445 whole entry, one chain of several): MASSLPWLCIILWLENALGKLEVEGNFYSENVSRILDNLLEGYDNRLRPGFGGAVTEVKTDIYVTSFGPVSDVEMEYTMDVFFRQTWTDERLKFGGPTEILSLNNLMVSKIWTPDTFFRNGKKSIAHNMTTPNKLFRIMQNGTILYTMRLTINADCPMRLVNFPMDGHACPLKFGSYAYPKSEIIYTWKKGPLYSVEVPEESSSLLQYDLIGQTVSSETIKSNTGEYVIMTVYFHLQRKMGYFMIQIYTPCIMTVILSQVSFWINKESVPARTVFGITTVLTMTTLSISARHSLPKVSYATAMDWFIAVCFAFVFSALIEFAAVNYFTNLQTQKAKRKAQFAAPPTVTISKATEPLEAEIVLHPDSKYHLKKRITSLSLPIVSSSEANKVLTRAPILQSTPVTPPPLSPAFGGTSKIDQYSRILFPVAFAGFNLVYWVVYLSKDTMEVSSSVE
Summary of the method: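 Ltk⁻ cells expressing human α6β3γ2 were harvested by scraping into PBS, centrifuged at 3000g and resuspended in 10 mM KH₂PO₄/100 mM KCl (pH 7.4). Incubation was 1 h at 4 °C with filter harvest and scintillation counting.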

SMILES	Ratio [1]	also measured
CCOC(=O)c1ncn2c1[C@@H]1CCCN1C(=O)c1cc(Br)ccc1-2	49	–
CN1Cc2c(C(=O)OC(C)(C)C)ncn2-c2ccc(C#CC[Si](C)(C)C)cc2C1=O	12	–
CCN(CC)Cc1ncn2c1CN(C)C(=O)c1cc(Cl)ccc1-2	3.2	–
C#Cc1ccc2c(c1)C(=O)N1CC[C@H]1c1c(-c3nc(C(C)C)no3)ncn1-2	18	–
CN1Cc2c(C(=O)OCC3CC3)ncn2-c2ccc(Cl)cc2C1=O	1.7	–
COc1ccc(-n2nc3c4ccc(OC)cc4[nH]cc-3c2=O)cc1	–	Ki [2]: 0.34 nM; Ki [3]: 0.52 nM; Ki [4]: 0.79 nM; Ki [5]: 10 nM
CCCCCc1ncn2c1CN(C)C(=O)c1cc(Cl)ccc1-2	5.6	–
C#Cc1ccc2c(c1)C(=O)N1CCC[C@H]1c1c(-c3nc(C)no3)ncn1-2	24	–
CN1Cc2c(C(=O)OC(C)(C)C)ncn2-c2ccc(C#C[Si](C)(C)C)cc2C1=O	75.5	–
C#Cc1ccc2c(c1)C(=O)N1CCC[C@H]1c1c(-c3nc(CC)no3)ncn1-2	36	–
CCOC(=O)c1ncn2c1CN(C)C(=O)c1cc(C#C[Si](C)(C)C)ccc1-2	24.2	–
CCc1ccc2c(c1)C(=O)N(C)Cc1c(C(=O)OC(C)(C)C)ncn1-2	8.6	–
CCOC(=O)c1[nH]cc2nc3ccc(OCc4ccc5ccccc5c4)cc3c-2c1COC	–	Ki [2]: 15.4 nM; Ki [3]: 323 nM; Ki [4]: 293 nM; Ki [5]: > 1000 nM
C#Cc1ccc2c(c1)C(=O)N1CCC[C@H]1c1c(C(=O)OCC)ncn1-2	45	–
CCc1ncn2c1CN(C)C(=O)c1cc(Cl)ccc1-2	2.2	–
CCOC(=O)c1ncn2c1[C@@H]1CCN1C(=O)c1cc(Br)ccc1-2	56	–
CCOC(=O)c1ncn2c1[C@@H]1CCN1C(=O)c1cc(C#C[Si](C)(C)C)ccc1-2	32	–
CCOC(=O)c1ncn2c1CN(C)C(=O)c1cc(Cl)ccc1-2	8	–
C=Cc1ccc2c(c1)C(=O)N(C)Cc1c(C(=O)OCC)ncn1-2	20.8	–

SMILES	Ratio [1]	also measured
COCc1c(C(=O)OC(C)C)ncc2[nH]c3ccc(OCc4ccccc4)cc3c12 [ABECARNIL]	–	Ki [5]: > 1000 nM
C#Cc1ccc2c(c1)C(=O)N(C)Cc1c(C(=O)OC(C)(C)C)ncn1-2	67.3	–
CCOC(=O)c1ncn2c1CN(C)C(=O)c1cc(C#N)ccc1-2	1.7	–
CN1C(=O)CN=C(c2ccccc2[N+](=O)[O-])c2cc([N+](=O)[O-])ccc21	0.06	Ki [2]: 0.49 nM; Ki [3]: 7.7 nM; Ki [4]: 0.76 nM; Ki [5]: > 10000 nM
COc1ccc(-n2nc3c4cc(Cl)ccc4[nH]cc-3c2=O)cc1	–	Ki [2]: 0.2 nM; Ki [3]: 0.32 nM; Ki [4]: 0.2 nM; Ki [5]: 1.9 nM
CCOC(=O)c1ncn2c1CN(C)C(=O)c1cc(Br)ccc1-2	3.7	–
CCOC(=O)c1ncn2c1CN(C)C(=O)c1cc(OCC)ccc1-2	12.4	–
C#Cc1ccc2c(c1)C(=O)N1CCC[C@H]1c1c(-c3nc(C(C)C)no3)ncn1-2	15	–
CCOC(=O)c1ncn2c1CN(C)C(=O)c1cc(CC)ccc1-2	13.6	–
CN1Cc2c(C(=O)OC(C)(C)C)ncn2-c2ccc(I)cc2C1=O	25.5	–
CCOCc1ncn2c1CN(C)C(=O)c1cc(Cl)ccc1-2	> 3.6	–
CCOC(=O)c1ncn2c1[C@@H]1CCCN1C(=O)c1ccccc1-2	4.6	Ki [2]: 7.3 nM; Ki [3]: 1.6 nM; Ki [4]: 7.1 nM; Ki [5]: > 300 nM
CN1Cc2c(C(=O)OC(C)(C)C)ncn2-c2ccc([N+](=O)[O-])cc2C1=O	3.7	–
CCOC(=O)c1ncn2c1[C@@H]1CCCN1C(=O)c1cc(OC)ccc1-2	108	Ki [4]: 24.5 nM
C#Cc1ccc2c(c1)C(=O)N(C)Cc1c(C(=O)OCC)ncn1-2	58	–
CN1Cc2c(C(=O)OC(C)(C)C)ncn2-c2ccc(Br)cc2C1=O	24.3	–
CCOC(=O)c1ncn2c1CN(C)C(=O)c1cc(N=[N+]=[N-])ccc1-2 [Ro-154513]	–	Ki [3]: 0.3 nM
COc1ccc2c(c1)C(=O)N(C)Cc1c(C(=O)OC(C)(C)C)ncn1-2	23	–
CC(=O)c1ncn2c1CN(C)C(=O)c1cc(Cl)ccc1-2	6.7	–

SMILES	Ratio [1]	also measured
CN1Cc2c(CCl)ncn2-c2ccc(Cl)cc2C1=O	> 10.5	–
C#Cc1ccc2c(c1)C(=O)N1CC[C@H]1c1c(C(=O)OCC)ncn1-2	57	–
COCc1ncn2c1CN(C)C(=O)c1cc(Cl)ccc1-2	> 7.7	–
CCOc1cc2c(cn1)[nH]c1ccccc12	–	Ki [3]: 826 nM; Ki [4]: 28.2 nM
CCOC(=O)c1ncn2c1[C@@H]1CCCN1C(=O)c1cc(C#C[Si](C)(C)C)ccc1-2	50	–
CN1Cc2c(C(=O)OC(C)(C)C)ncn2-c2ccc(O)cc2C1=O	10.7	–
[N-]=[N+]=Nc1ccc2c(c1)C(c1ccccc1N=[N+]=[N-])=NCC(=O)N2	1.32	Ki [2]: 2160 nM; Ki [3]: 1640 nM; Ki [4]: 4620 nM; Ki [5]: > 1000 nM
CN1C(=O)CN=C(c2ccccc2)c2cc(Cl)ccc21 [DIAZEPAM]	–	Ki [5]: > 3000 nM
CN1Cc2c(C(=O)OC(C)(C)C)ncn2-c2ccc(Cl)cc2C1=O	26.6	–
CC#Cc1ccc2c(c1)C(=O)N(C)Cc1c(C(=O)OCC)ncn1-2	6	–
CCCOc1ccc2[nH]c3cnc(OCCC)c(COC)c3c2c1	–	Ki [5]: > 1000 nM
CN1Cc2c(C(=O)OC(C)(C)C)ncn2-c2ccc(N=C=S)cc2C1=O	6.8	–
C#Cc1ccc2c(c1)C(=O)N1CC[C@H]1c1c(-c3nc(CC)no3)ncn1-2	17	–
CN1Cc2c(C(=O)OC(C)(C)C)ncn2-c2ccc(N3CCCC3)cc2C1=O	0.63	–
COC(=O)c1cc2c3cc(SC#N)ccc3nc-2c[nH]1	–	Ki [2]: 3.41 nM; Ki [3]: 141 nM; Ki [4]: 30 nM; Ki [5]: > 10000 nM
CC(C)N(Cc1ncn2c1CN(C)C(=O)c1cc(Cl)ccc1-2)C(C)C	3.2	–
CCCCC(=O)c1ncn2c1CN(C)C(=O)c1cc(Cl)ccc1-2	9.6	–
C#Cc1ccc2c(c1)C(=O)N1CCC[C@@H]1c1c(C(=O)OCC)ncn1-2	39	–
